ChEMBL document CHEMBL1157559, “Synthesis and biological evaluation of novel pyrazolyl-2,4-thiazolidinediones as anti-inflammatory and neuroprotective agents” (Bioorg Med Chem, 2010)

Assays:
[1] = test system: Rattus norvegicus; experiment: Antiinflammatory activity in Wistar albino rat acute inflammatory model assessed as inhibition of formalin-induced paw edema at 20 mg/kg, po administered 1 hr before formalin challenge measured after 1 hr by plethysmometer relative to control; assay type: functional; design: scale not given: the % may be the effect or the level left
In short: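 Male Wistar rats, 180–200 g, groups of five. Test compound 20 mg/kg po; 1 h later 0.1 mL 2% formalin injected subplantar into left hind paw under light ether anesthesia. Paw volume by water plethysmometer at 0 and 1, 2, 3, 4 h after formalin. % inhibition = (Vt−V0)control minus (Vt−V0)treated, divided by (Vt−V0)control ×100. Mean ± SEM, ANOVA with Student–Newman–Keuls.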

[2] = test system: Rattus norvegicus; experiment: Antiinflammatory activity in Wistar albino rat sub-acute inflammatory model assessed as inhibition of turpentine oil-induced granuloma pouch exudate volume at 20 mg/kg, po 1 hr before turpentine oil challenge for 7 days assessed measured on day 8; assay type: functional
In short: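 Male rats 120–150 g, five per group. Subcutaneous dorsal pouch made under ether with 2 mL air, then 0.5 mL turpentine oil injected. Compound 20 mg/kg po 1 h before turpentine, then daily for seven days. On day 8 exudate drawn by syringe under anesthesia and volume measured. % inhibition = (Vcontrol − Vtreated)/Vcontrol ×100.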

[3] = test system: Rattus norvegicus; experiment: Antiinflammatory activity in Wistar albino rat sub-acute inflammatory model assessed as inhibition of formalin-induced paw edema at 20 mg/kg, po administered daily for 7 days by plethysmometer relative to control; assay type: functional; conditions: 168 h
In short: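 Rats dosed orally at 20 mg/kg daily for 7 consecutive days. 0.1 mL 2% formalin given subplantar in left hind paw under light ether 1 h after the first oral dose, with a second injection on day 3. Paw edema weight (g) measured on day 8. % inhibition = (control − treated)/control ×100. Groups of five.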

[4] = test system: THP-1; experiment: Cytotoxicity against LPS and IFN-gamma-stimulated human THP1 cells after 24 hrs; assay type: functional, cell-based; conditions: THP-1, 24 h
In short: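 THP-1 cells, 24-well, in DMEM-F12 with 5% FBS. Compound or DMSO added 15 min before LPS 0.5 µg/mL plus IFN-γ 150 U/mL. After 24 h, LDH release (fraction of Triton-lysed value, OD 490) and MTT were read. EC50 taken from curves of at least three independent experiments; the lower of the two assay values was reported.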

[5] = test system: Rattus norvegicus; experiment: Gastrointestinal toxicity in Wistar albino rat assessed as hyperemia at 100 mg/kg/day, po administered twice daily for 3 days; assay type: organism-based; design: route oral; conditions: in vivo, 72 h
In short: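 Male rats 180–200 g, groups of five, fasted 12 h with water available. Compounds given orally as two equal doses at 0 and 12 h, 100 mg/kg per day, for three successive days; vehicle control 1% gum acacia. Rats killed 6 h after last dose. Stomach opened along greater curvature, washed with cold saline and inspected under 3× lens for hyperemia, hemorrhage, erosions or ulcers.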

[6] = test system: HL-60; experiment: Inhibition of phagocyte respiratory burst in human HL60 cells after 6 to 7 days by luminol-induced chemiluminescence; assay type: functional, cell-based
In short: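 HL-60 cells differentiated 6–7 days in DMEM-F12 with 10% FBS and 1.3% DMSO, washed into serum-free, phenol red-free medium, then held 30 min at 37 °C before compound or DMSO was added. Luminol injected, 7.5 min baseline recorded, then FMLP injected (final 1 µM; luminol 5 mM; DMSO 0.5%). Chemiluminescence recorded 30 min at 37 °C; read-out was area under the curve.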

SMILES: O=C1NC(=O)/C(=C/c2cn(-c3ccc([N+](=O)[O-])cc3)nc2-c2ccc(Cl)cc2)S1
- Activity [1]: 24%
- inhibition in vivo at 20 mg/kg [2]: 51%
- inhibition in vivo at 20 mg/kg [3]: 51%
- EC50 [4]: > 100000 nM
- Activity [5]: Non-toxic
- IC50 [6]: 1000 nM
